CaV13 ICDI inh: Primary screen for inhibitors of IQ motif and Ca2+-dependent inactivation inhibitor domain binding in CACNA1D, Förster resonance energy transfer in living cells, …; HEK cells, CFP/YFP FRET ICDI-IQ, plate reader, 10 min; percent FRET-ratio fall versus neutral wells; inhibition, % at 12.3 µM; hit rate 0.098% among 340,000;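 active = mean replicate inhibition of at least 30% and at least 1% of replicates passing that level; inconclusive = only one of the two criteria is met; inactive = neither criterion is met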
FN deposit inh: fibronectin deposition inhibition | inhibition, % at 12.6 µM | hit rate 0.086% among 350,000 | AH1F fibroblasts, Alexa488-fibronectin deposition fluorescence, overnight;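 active = mean inhibition across replicates of 30% or more, regardless of how many single replicates reach that level; inconclusive = mean under 30% yet at least half of replicates reach 30%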
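Material: AH1F fibroblasts assembling fluorescent fibronectin matrix; amount: 10000 AH1F cells/well; medium: DMEM, 2% serum; reagent: Alexa488-fibronectin, 24 nM final in well; dosing: single compound dose, delivered by pin transfer; incubation: 1 h adhesion, overnight exposure; detection: fluorescence after three HBSS washes, excitation 485 nm, emission 525 nm; measure: fibronectin deposition inhibition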
Xi reactivation: activators of X-chromosome reactivation in mouse fibroblasts. XiGFP mouse fibroblasts, % GFP-positive cells imaging, 3 d; cells co-treated with 5-aza-dC sensitizer; scaled so ellipticine positive control = 100%. activation, % at 7.58 µM. hit rate 0.055% among 360,000;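 active = mean normalized replicate activation at least 10% and every replicate at or above 10%; inconclusive = only one of the two criteria met; inactive = mean below 10% and not all replicates reach 10%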
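assay system = SV40-immortalized XiGFP fibroblast cells, line 68-5-11 | buffer or medium = DMEM plus 5-aza-dC sensitizer | doses = single-point pinned compound dosing | times = 3-day compound exposure, then 15 min fixation at room temperature | benchmarks = positive control ellipticine, 6 µM final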
DENV2 CPE: inhibitors of DENV2 cytopathic effect | DENV2-infected cells, cytopathic effect rescue, plate reader | CPE inhibition, % at 9.99 µM | hit rate 1.7% among 350,000; in the data active = CPE inhibition above about 20%, passing the limit was not always enough; inconclusive = no clear call, values can overlap the other calls; tested in BHK-21 cells
Casp6 inh: caspase-6 (human) enzyme inhibition; P55212; AID 686996; inhibition, % at 12.5 µM; purified caspase-6, Z-VEID-R110 cleavage fluorescence; hit rate 0.53% among 350,000;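 active = mean inhibition across replicates at least about 35%, with every replicate also reaching that limit, limit read from the data; inconclusive = only one of the two criteria met; inactive = neither criterion met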
Target sequence (P55212 24-179 limits assumed): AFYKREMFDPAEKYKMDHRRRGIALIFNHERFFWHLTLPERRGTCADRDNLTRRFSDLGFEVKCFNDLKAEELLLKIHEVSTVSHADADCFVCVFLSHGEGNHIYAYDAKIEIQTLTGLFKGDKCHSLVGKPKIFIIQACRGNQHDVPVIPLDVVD
Target sequence (P55212 194-293 limits assumed): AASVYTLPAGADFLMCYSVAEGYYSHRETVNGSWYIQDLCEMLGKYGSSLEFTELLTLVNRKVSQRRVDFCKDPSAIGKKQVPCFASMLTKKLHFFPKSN
Hits are given with their value; - = inactive; ? = inconclusive; . = no result shown; + = active, no number; ! = repeats disagree. Sampled rows, rich in hits. Any-hit rate of the full collection: about 2%.

SMILES	CaV13 ICDI inh	FN deposit inh	Xi reactivation	DENV2 CPE	Casp6 inh
C[C@@H]1CN([C@H](C)CO)C(=O)Cc2cc(NC(=O)CCC(F)(F)F)ccc2O[C@@H]1CN(C)CC1CC1	.	-	-	-	-
C[C@@H]1CN([C@@H](C)CO)C(=O)Cc2cc(NS(C)(=O)=O)ccc2O[C@H]1CN(C)C(=O)Nc1ccc(C(F)(F)F)cc1	.	.	-	.	.
NC(=O)NC(=O)Nc1ccccc1Cl	-	-	.	.	.
Cc1ccc(C(=O)N2CCC3(CC2)Oc2ccc(Cl)cc2C(=O)C32CC(c3cccnc3)=NO2)s1 (stereo not drawn)	-	-	-	-	-
O=C(NC1(O)C(=O)c2ccccc2C1=O)c1c(Cl)cccc1Cl	-	-	-	-	39
CC(C)CNC(=O)C1(C)CCCN1C(=O)c1csnn1 (stereo not drawn)	-	-	-	-	-
O=C(C[C@H]1CC[C@H]2[C@@H](COC[C@@H](O)CN2Cc2ccc(Cl)cc2)O1)NCc1cccc(F)c1	.	-	-	-	-
CCc1nnc(NC(=O)c2ccc(-c3ccc(C(C)=O)cc3)o2)s1	-	-	-	-	-
COc1cccc(C(=O)N2CCC2(C)C(=O)NC(C)C)c1 (stereo not drawn)	-	-	-	-	-
COc1ccc(-c2nn(-c3ccccc3)cc2C(=O)Nc2cccc(C(=O)O)c2)cc1[N+](=O)[O-]	-	-	-	-	67
CCC(=O)N1C[C@H](C)[C@@H](OC)CN(C)C(=O)c2ccc(NC(=O)c3ccccc3)cc2OC[C@@H]1C	.	-	-	-	-
COc1ccc(NC(=O)Nc2ccc3c(c2)CC(=O)N([C@@H](C)CO)C[C@@H](C)[C@H](CN(C)S(=O)(=O)c2c(C)noc2C)O3)cc1	.	.	-	-	-
CN(C)C(=O)[C@H]1[C@H](CO)[C@H]2Cn3c(ccc(C4=CCCCC4)c3=O)[C@@H]1N2Cc1ccncc1	.	.	-	36	-
CC(C)(NC(=O)c1ccccc1)c1nc2ccccc2s1	-	-	-	109	.
COc1ccc(S(=O)(=O)Nc2cccc3c2O[C@@H](CN(C)Cc2ccc(C(F)(F)F)cc2)[C@@H](C)CN([C@@H](C)CO)C3=O)cc1	.	-	-	-	-
CC=Cc1ccc2n(c1=O)C[C@@H]1[C@@H](CO)[C@H](C(=O)NCCC)[C@H]2N1CCC(F)(F)F (mixture of isomers)	.	.	-	-	-
CC(=NNc1nc2ccccc2o1)c1ncccn1	-	-	-	-	-
CN(C)C(=O)c1cccc(-c2ccc3c(c2)[C@H]2[C@H](CCN2Cc2ccccc2F)[C@@H](CO)N3)c1	.	-	-	-	.
Cc1cccc(-c2ccc([C@@H]3[C@@H](CO)N4CCCCN(S(=O)(=O)c5cccs5)C[C@@H]34)cc2)c1	.	.	-	-	-
CCNC(=O)C[C@@H]1CC[C@@H]2[C@H](COc3ccc(NC(=O)Cc4ccccc4)cc3C(=O)N2C)O1	.	-	-	27	-
COc1ccc(NC(=O)Nc2ccc3c(c2)C(=O)N([C@@H](C)CO)C[C@@H](C)[C@@H](CN(C)S(C)(=O)=O)O3)cc1	.	-	-	-	-
COc1ccc(Cl)cc1N(C(=O)c1ccco1)C(C(=O)NC1CCCC1)c1ccco1 (stereo not drawn)	-	-	-	75.0	-
O=C(C1CCOCC1)N1CC(=O)N2[C@H](C1)[C@H](c1ccc(-c3ccccc3F)cc1)[C@@H]2CO	.	.	-	21	-
N#C[C@@H]1[C@H](c2ccccc2-c2ccccc2F)[C@@H](CO)N1C(=O)C1CCC1	.	-	-	-	-
COc1ccc(S(=O)(=O)N2CCOC23CCN(S(=O)(=O)c2ccc(F)cc2)CC3)cc1	-	-	-	-	-
SMILES	CaV13 ICDI inh	FN deposit inh	Xi reactivation	DENV2 CPE	Casp6 inh
Nc1nnc(SCC(=O)Nc2ccc(N3CCOCC3)c(Cl)c2)s1	-	-	-	-	-
COc1ccc(-n2c(C)cc(/C=C/c3nc(O)c([N+](=O)[O-])c(=O)[nH]3)c2C)cc1	-	.	-	-	62.1
COc1cccc(-c2ccc([C@H]3[C@@H](CO)N4C(=O)CN(C(=O)C5CCCC5)C[C@@H]34)cc2)c1	.	-	-	-	-
O=C([C@@H]1[C@@H](CO)[C@@H]2Cn3c(cccc3=O)[C@H]1N2Cc1ccccc1)N1CCCCC1	.	.	-	50.4	-
COc1cccc(-c2ccc([C@H]3[C@@H](CO)N4C(=O)CNC[C@@H]34)cc2)c1	.	-	-	-	-
CCN(CC)CCN(CC)Cc1ccccc1Br	-	.	.	-	56
O=C(C[C@@H]1CC[C@H](NC(=O)Nc2ccc3c(c2)OCO3)[C@@H](CO)O1)NCc1ccc2c(c1)OCO2	.	.	-	24.3	-
CCC(=O)N(C)C[C@H]1Oc2cc(C#Cc3ccccc3)ccc2S(=O)(=O)N([C@@H](C)CO)C[C@@H]1C	.	-	-	-	-
CC(=O)N1[C@H](CN(C)C(=O)c2ccccc2F)[C@@H](c2ccccc2)[C@@H]1CO	.	-	-	61	-
Cc1ccc2nc3c(cc(C(=O)NCc4ccccc4)c(=N)n3CCCn3ccnc3)c(=O)n2c1	+	-	-	-	-
O=C(Cc1ccccc1)N1C[C@@H]2[C@H](c3ccccc31)[C@H](CO)N2C(=O)C1CCCC1	.	-	-	.	.
O=C(O)c1cc(Cl)ccc1-c1ccc(/C=C/c2cc(C(F)(F)F)[nH]c(=O)n2)o1	-	-	-	-	45
C[C@@H]1CCCCO[C@H](CN(C)C(=O)Nc2ccc(C(F)(F)F)cc2)[C@H](C)CN([C@@H](C)CO)C(=O)c2cc(NS(=O)(=O)c3ccccc3)ccc2O1	.	-	-	39.8	-
Cn1c(-c2cc3ccc(OC(=O)C(C)(C)C)cc3oc2=O)nc2ccccc21	-	-	.	.	.
COc1ccc2nc(C)cc(NCc3ccc(F)cc3)c2c1	-	-	97	-	-
S=C(NCC1CCCO1)Nc1ccc(Cl)cc1Cl (stereo not drawn)	-	30.1	-	.	.
C[C@@H]1CCCCO[C@@H](CN(C)Cc2ccccc2)[C@H](C)CN([C@@H](C)CO)C(=O)c2cc(NC(=O)Nc3cccc4ccccc34)ccc2O1	.	-	-	-	-
CSc1ccc(NC(=O)Nc2ccc(C(=O)NCC(=O)O)cc2)cc1	-	-	-	-	52
Cc1ccccc1S(=O)(=O)N1CC[C@@H]2[C@H]1c1cc(-c3cccc(F)c3)ccc1N(C)[C@H]2CO	.	-	-	21.7	.
O=C(c1cccc(F)c1)N1C[C@@H]2[C@H](c3ccccc31)[C@H](CO)N2C(=O)C1CCOCC1	.	.	-	23	-
